Screening results as filed in PubChem BioAssay.
Rtt109 HAT inh: blocks Candida albicans Rtt109/Vps75 acetyltransferase activity. Q5AAJ8. purified Rtt109/Vps75, ThioGlo CoA-SH fluorescence, 4 h. inhibition, % at 34.9 µM. actives 0.16% (n = 330,000);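 active means inhibition of at least 50% in every replicate; inconclusive means best replicate reaches 50% inhibition but some replicates fall short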
Target sequence (Q5AAJ8 whole entry, looked up): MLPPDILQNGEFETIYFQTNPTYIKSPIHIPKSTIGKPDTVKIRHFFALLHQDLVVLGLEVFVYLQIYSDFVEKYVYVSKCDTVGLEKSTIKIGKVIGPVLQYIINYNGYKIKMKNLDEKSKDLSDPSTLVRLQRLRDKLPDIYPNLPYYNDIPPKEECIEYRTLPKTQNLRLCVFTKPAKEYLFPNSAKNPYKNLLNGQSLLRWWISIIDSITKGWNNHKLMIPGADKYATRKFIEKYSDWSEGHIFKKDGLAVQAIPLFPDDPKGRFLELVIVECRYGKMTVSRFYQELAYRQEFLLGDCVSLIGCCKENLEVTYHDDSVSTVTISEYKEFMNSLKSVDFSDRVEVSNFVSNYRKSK
miR-122 sensor: miR-122 inhibition in Huh7 cells | activation (reporter increase), % at 12.5 µM | actives 0.3% (n = 340,000) | Huh7 miR-122 Renilla luciferase sensor, 48 h; neutral wells = 0, positive control = 100 | AID 602342;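 active means mean replicate activation score at least 90 and every replicate individually at or above 90; inconclusive means only one of the two criteria met; inactive means neither criterion met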;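 further: higher luciferase means less miR-122 activity so hits act as miR-122 inhibitors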
Cneo AK release: Cryptococcus neoformans lysis via adenylate kinase release; C. neoformans lysis, adenylate kinase release luminescence, 4 h; normalised: neutral wells 0, clomiphene wells 100; lysis activity, % at 15 µM; actives 0.2% (n = 360,000); AID 651654;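 active means mean lysis activity across replicates of at least 80%, whatever share of replicates individually reach that level; inactive means mean lysis activity below 80%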
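Assay system: C. neoformans cells. Amount: yeast cell density of 5 × 10^6 cells/mL. Technique: AK luminescence. Buffer or medium: YPD. Times: static 4 h at 37 °C with compound, 1 h detection. Dosing: single-point compound dose. Read-out: lysis from increased AK signal.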
dFosB act: activators of mouse delta FosB homodimer; purified delta FosB, TAMRA-CDK5 oligo fluorescence polarization; percent of positive-control signal above neutral wells; AID 493131; P13346; activation, % at 25 µM; actives 0.99% (n = 340,000);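 active means mean activation above about 17%, with every replicate also reaching it, limit read from the data, passing the limit was not always enough; inconclusive means only one of the two conditions met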
Target sequence (P13346 whole entry, looked up): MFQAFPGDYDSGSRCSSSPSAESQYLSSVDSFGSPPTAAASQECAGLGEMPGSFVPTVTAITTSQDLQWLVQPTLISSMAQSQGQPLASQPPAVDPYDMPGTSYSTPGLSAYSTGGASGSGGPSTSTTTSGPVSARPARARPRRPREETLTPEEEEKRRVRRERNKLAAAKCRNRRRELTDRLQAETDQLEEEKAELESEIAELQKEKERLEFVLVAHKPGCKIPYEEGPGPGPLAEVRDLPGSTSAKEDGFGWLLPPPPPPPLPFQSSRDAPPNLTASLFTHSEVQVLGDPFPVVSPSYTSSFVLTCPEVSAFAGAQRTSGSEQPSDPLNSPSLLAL
HIV Env fusion: blocks HIV Env-driven cell-cell fusion; HeLa-JRFL Env/CEM21 cell fusion, luciferase; inhibition, % at 12.3 µM; actives 1.1% (n = 360,000); AID 651610;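 active means mean replicate inhibition score of at least 50 and every replicate individually at or above 50; inconclusive means only one of the two criteria met; inactive means mean below 50 and not all replicates reaching 50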;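 further: 0% = plate neutral controls and 100% = maraviroc near 300 nM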
GSIS activator: primary screen for activators of insulin secretion dependent on glucose, INS-1E cells, GLuc reporter luminescence | activation, % at 16.6 µM | INS-1E GLuc reporter insulin secretion, 2-3 h | AID 743287 | actives 0.61% (n = 370,000);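 active means lowest replicate activation of at least 40%, so every replicate reaches that level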;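 further: 0% = median of neutral control wells and 100% = median of IBMX positive control wells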
The depositor's hits bear a star; ? = inconclusive; . = not tested or not shown; ! = not confirmed by another sample; [ ] = another dose, or the depositor's remark. Rows were chosen to be rich in hits. Some 2.4% of all compounds tested hit in one or more screens of this group.

SMILES	Rtt109 HAT inh	miR-122 sensor	Cneo AK release	dFosB act	HIV Env fusion	GSIS activator
COc1ccc(-c2cn(CC[C@H]3CC[C@H](NC(=O)CCN4CCCCC4)[C@H](CO)O3)nn2)cc1	.	.	-2.7	.	-6.0[16.7 µM]	11.4
CCCC(=O)Nc1ccc2c(c1)OC[C@@H](C)N(C(=O)CN(C)C)C[C@@H](C)[C@H](OC)CN(C)C2=O	.	.	-1.5	.	12.4[16.7 µM]	0.9
CCCNC(=O)C[C@@H]1CC[C@@H]2[C@H](COc3ccc(NC(=O)CCC)cc3C(=O)N2C)O1	.	44.3[16.7 µM]	110.4*	.	0.5[16.7 µM]	-0.2
COc1ccc(S(=O)(=O)N(C)C[C@@H]2Oc3ccc(NC(=O)Nc4c(C)noc4C)cc3C(=O)N([C@@H](C)CO)C[C@@H]2C)cc1	.	2.9[16.7 µM]	2.5	.	.	2.5
O=C(C[C@H]1C[C@@H]2c3cc(NC(=O)C4CCOCC4)ccc3O[C@@H]2[C@@H](CO)O1)NCc1cccc(F)c1	.	-0.6[16.7 µM]	2.1	.	-1.2[16.7 µM]	-8.1
CCCCCCCCCCCCCCCC[N+](C)(C)CC	74.3*	-13.2	2.5	2.6	?	298.0*
COc1ccc(CN(C)C(=O)COc2cccc(-n3cnnn3)c2)cc1OC	4.5	-2.6	-0.1	-1.7	-1.0	41.5*
CC(=O)Nc1cccc2c1O[C@@H](CN(C)C(=O)OC(C)(C)C)[C@H](C)CN(C)C2=O	.	.	.	.	.	6.6
CN(C)c1ccc(NC(=O)c2sc(SCC(=O)Nc3nccs3)nc2N)cc1	-15.2	-9.5	0.8	-2.8	-62.1	.
COc1ccc(NC(=O)N(C)C[C@H]2OCCCC[C@H](C)Oc3ccc(NC(=O)NC(C)C)cc3C(=O)N([C@@H](C)CO)C[C@@H]2C)cc1	.	2.1[16.7 µM]	-2.3	.	-2.8[16.7 µM]	16.8
CCC(=O)Nc1ccc2c(c1)OC[C@H](C)N(C(=O)c1ccc(F)cc1)C[C@H](C)[C@@H](OC)CN(C)C2=O	.	.	.	.	.	16.7
Cc1ccc(S(=O)(=O)N2[C@@H]3CNC[C@H]2C3c2ccc(-c3cccc(C)c3)cc2)cc1 (stereo not given in full)	.	.	.	.	.	35.7
O=C(NCC[C@H]1CC[C@H](NS(=O)(=O)c2ccc(F)cc2)[C@@H](CO)O1)c1ccc2c(c1)OCO2	.	.	101.5*	.	8.1[16.7 µM]	13.4
Cc1ccc(C(C)C)cc1S(=O)(=O)NCc1ccccn1	-3.5	282.8*	1.2	-1.3	3.2	-0.1
CCCCN(CCCC)C(=O)C1(P(=O)(c2ccccc2)c2ccccc2)CCC1	4.1	-13.7	-1.5	-2.4	60.3*	-29.6
O=C(c1cccc(F)c1)N1C[C@H]2[C@@H](c3ccccc31)[C@@H](CO)N2Cc1cocn1	.	7.1[16.7 µM]	99.8*	.	.	2.1
COc1ccc(C(Nc2cccc([N+](=O)[O-])c2)P(=O)(OC(C)C)OC(C)C)cc1 (stereo not given)	5.1	.	.	-5.3	57.0*	-40.4
CCOc1cc(/C=N/NC(=O)CCn2nc(C)cc2C)ccc1O	-1.4	.	.	-8.4	-1.5	53.0*
C[C@H](CO)N1C[C@H](C)[C@H](CN(C)S(=O)(=O)c2cccs2)Oc2ccc(NC(=O)Nc3ccc(C(F)(F)F)cc3)cc2CC1=O	.	-13.9[16.7 µM]	2.4	.	60.8*[16.7 µM]	-34.1
COc1ccc(S(=O)(=O)N(C)C[C@@H]2Oc3ncc(/C=C/c4ccccc4)cc3C(=O)N([C@H](C)CO)C[C@@H]2C)cc1	.	-22.2[16.7 µM]	-8.8	.	55.1*![16.7 µM]	-48.4
CC(C)(C)OC(=O)N[C@@H](Cc1ccccc1)c1nnc(SCC(=O)O)o1	4.2	-6.2	0.6	7.1	-7.4	-20.4
Cc1cccc(N(C)c2cc(-c3ccc(F)cc3)nc3ccnn23)c1	.	-5.2	-3.3	.	62.8*	.
Cc1nc(N2CCN(C(=O)c3ccco3)CC2)c2c3c(sc2n1)CCC3	-0.3	-1.9	0.5	-0.9	.	.
C[C@@H]1CCCCO[C@H](CN(C)C(=O)NC2CCCCC2)[C@H](C)CN([C@H](C)CO)C(=O)c2cc(NC(=O)Nc3ccc(C(F)(F)F)cc3)ccc2O1	.	-9.9[16.7 µM]	54.7	.	0.1[16.7 µM]	12.7
COc1ccccc1NS(=O)(=O)c1cc(NC(=S)NCCN2CCOCC2)ccc1N1CCOCC1	17.7	217.0*	.	-2.6	-89.4	.
SMILES	Rtt109 HAT inh	miR-122 sensor	Cneo AK release	dFosB act	HIV Env fusion	GSIS activator
COc1ccc(C(C(=O)NC2CCCCC2)N(Cc2cccs2)C(=O)Cc2c[nH]c3ccccc23)cc1 (stereo not given)	2.2	65.2	-0.3	-15.1	?	.
CCNC(=O)C[C@@H]1C=C[C@@H](NC(=O)NC2CCCCC2)[C@H](CO)O1	.	.	-0.4	.	12.2[16.7 µM]	-2.7
c1ccc2c(-c3cccc4nccn34)cncc2c1	.	-0.9	0.7	.	55.0*	0.5
CCN1C(=O)[C@H]2[C@@H](c3ccc(C(F)(F)F)cc3)N[C@]3(CCCN(Cc4ccccc4)C3=O)[C@H]2C1=O	.	-3.8	-0.6	.	78.3*	.
C[C@@H]1CN([C@@H](C)CO)C(=O)c2cc(NS(=O)(=O)c3ccccc3)ccc2O[C@H]1CN(C)Cc1ccc(Oc2ccccc2)cc1	.	0.3[16.7 µM]	2.1	.	94.0*[16.7 µM]	-17.3
O=C(c1cn(Cc2ccccc2)nc1-c1ccc(Cl)cc1)N1CCN(c2ccccn2)CC1	12.4	119.9*	-0.3	-13.4	-29.2	-78.1
CC(C)NC(=O)N(C)C[C@H]1Oc2ncc(-c3ccc(C(=O)N(C)C)cc3)cc2C(=O)N([C@@H](C)CO)C[C@H]1C	.	-0.7[16.7 µM]	-0.8	.	-44.3[16.7 µM]	11.5
COCC(=O)N1CC2(C1)CN(Cc1cccc(OC)c1)[C@H](CO)c1c2c2ccc(OC)cc2n1C	.	.	.	.	.	-6.4
COCCNc1nc(NCCOc2ccccc2Cl)c2sccc2n1	.	-5.0	-1.7	.	10.9	-21.8
C[C@H](CO)N1C[C@H](C)[C@@H](CN(C)Cc2ccc(C(F)(F)F)cc2)Oc2c(NS(=O)(=O)c3cccs3)cccc2C1=O	.	3.5[16.7 µM]	52.6	.	41.2[16.7 µM]	-4.3
O=S(=O)(NCc1cccnc1)c1ccc(Cl)c(Cl)c1Cl	.	19.2	-0.8	-0.2	.	.
COc1ccc(C(=O)Nc2nc3c(s2)CCCC3)cc1S(=O)(=O)N1CCCc2ccccc21	-5.9	115.0*	2.8	4.3	43.9	-5.9
CCOC(=O)c1ccc(NS(=O)(=O)c2cc(-c3nnnn3CC)ccc2OC)cc1	10.6	4.4	-2.9	-9.9	-124.8	.
CCOc1ccc(-c2cccc(NS(=O)(=O)c3cc([N+](=O)[O-])ccc3C)c2)nn1	-3.9	130.5*	-1.0	-9.7	.	-16.1
COc1cccc(S(=O)(=O)N(C)C[C@@H]2Oc3cc(C#CCC(C)C)ccc3S(=O)(=O)N([C@H](C)CO)C[C@H]2C)c1	.	-8.2[16.7 µM]	2.0	.	71.0*[16.7 µM]	11.7
